Results as given in ChEMBL document CHEMBL1133727, “Structure-activity relationships in a series of bisquaternary bisphthalimidine derivatives modulating the muscarinic M(2)-receptor allosterically” (J Med Chem, 2000).

How the values were obtained:
[1] = target: T1, Muscarinic acetylcholine receptor M2 (Sus scrofa, UniProt P06199); assay: Inhibition of [3H]- N-methyl-scopolamine ([3H]NMS) dissociation from porcine cardiac M2-receptors; details: read-out: Log 1/EC50 (converted)
T1 sequence (P06199 whole entry): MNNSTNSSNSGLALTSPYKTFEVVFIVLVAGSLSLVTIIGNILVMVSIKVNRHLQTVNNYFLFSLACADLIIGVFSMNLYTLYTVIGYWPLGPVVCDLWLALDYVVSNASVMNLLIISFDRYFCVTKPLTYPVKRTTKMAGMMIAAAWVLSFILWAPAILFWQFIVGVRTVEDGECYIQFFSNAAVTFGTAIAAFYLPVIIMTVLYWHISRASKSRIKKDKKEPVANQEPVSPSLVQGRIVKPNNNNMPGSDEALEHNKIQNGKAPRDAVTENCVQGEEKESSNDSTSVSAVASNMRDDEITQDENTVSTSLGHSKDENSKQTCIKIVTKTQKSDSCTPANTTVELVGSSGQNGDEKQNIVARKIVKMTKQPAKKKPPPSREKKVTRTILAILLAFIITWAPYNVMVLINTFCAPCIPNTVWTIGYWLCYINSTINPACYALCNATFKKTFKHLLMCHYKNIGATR
Summary of the method: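 Porcine heart ventricular myocardium homogenate, stored at −80 °C. Membranes preincubated 30 min with [3H]NMS in 3 mM MgHPO4, 50 mM Tris, pH 7.3, 37 °C. Dissociation started with 1 µM atropine, with or without test compound. Bound ligand collected by filtration and counted by liquid scintillation. Monoexponential fit gave apparent k−1; EC50 for k−1 reduced to 50% of control, from four-parameter logistic fit.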

[2] = Partition coefficient (logP); assay type: physicochemical; details: octanol/water

Compound | EC50 [1] [nM] | logP [2]
C[N+](C)(CCCCCC[N+](C)(C)CCCN1C(=O)c2ccccc2/C1=C/c1ccccc1)CCCN1C(=O)c2ccccc2/C1=C/c1ccccc1 | 85.1 | 2.96
C[N+](C)(CCCCCC[N+](C)(C)CCCN1C(=O)c2ccccc2C1Cc1ccccc1)CCCN1C(=O)c2ccccc2C1Cc1ccccc1 (centres undefined) | 1000 | 3.65
C[N+](C)(CCCCCC[N+](C)(C)CCCN1C(=O)c2ccccc2C1=O)CCCN1C(=O)c2ccccc2C1=O | 1410 | 1.46
C[N+](C)(CCCCCC[N+](C)(C)CCCN1Cc2ccccc2C1=O)CCCN1Cc2ccccc2C1=O | 2000 | 1.55
CC(C)SC1c2ccccc2C(=O)N1CCC[N+](C)(C)CCCCCC[N+](C)(C)CCCN1C(=O)c2ccccc2C1SC(C)C (centres undefined) | 1260 | 2.92
C[N+](C)(CCCCCC[N+](C)(C)CCCN1C(=O)c2ccccc2C1c1ccccc1)CCCN1C(=O)c2ccccc2C1c1ccccc1 (centres undefined) | 794 | 3.4
CCOC1c2ccccc2C(=O)N1CCC[N+](C)(C)CCCCCC[N+](C)(C)CCCN1C(=O)c2ccccc2C1OCC (centres undefined) | 2290 | 2.07
C[N+](C)(CCCCCC[N+](C)(C)CCCN1C(=O)c2ccccc2/C1=C\c1ccccc1)CCCN1C(=O)c2ccccc2/C1=C/c1ccccc1 | 66.1 | 2.96
CC(C)OC1c2ccccc2C(=O)N1CCC[N+](C)(C)CCCCCC[N+](C)(C)CCCN1C(=O)c2ccccc2C1OC(C)C (centres undefined) | 1580 | 2.48
C[N+](C)(CCCCCC[N+](C)(C)CCCN1C(=O)c2ccccc2C1O)CCCN1C(=O)c2ccccc2C1O (centres undefined) | 6030 | 1.45
C[N+](C)(CCCCCC[N+](C)(C)CCCN1C(=O)c2ccccc2/C1=C\c1ccccc1)CCCN1C(=O)c2ccccc2/C1=C\c1ccccc1 | 70.8 | 2.96
COC1c2ccccc2C(=O)N1CCC[N+](C)(C)CCCCCC[N+](C)(C)CCCN1C(=O)c2ccccc2C1OC (centres undefined) | 6760 | 1.72
